From ChEMBL document CHEMBL1141754, “A labdane diterpene glucoside from the rhizomes of Curcuma mangga” (J Nat Prod, 2005)

Assays:
[1] = Antioxidant activity assessed as inhibition of copper-induced lipid peroxidation by Fe3(CN)6 method at 300 uM; assay type: functional; parameters: scale not given: the % may be the effect or the level left
[2] = system: HepG2; assay: Cytotoxicity against human HepG2; assay type: functional, cell-based
Outline: (§1)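 Five human cancer lines: HL-60 (leukemia), HepG2 (liver), MCF-7 (breast), DU-145 (prostate) and NCI-H460 (lung). IC50 given in μM ± SD from three experiments, each run in triplicate.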

[3] = system: MCF7; assay: Cytotoxicity against human MCF7; assay type: functional, cell-based; outline: as §1
[4] = system: HL-60; assay: Cytotoxicity against human HL60; assay type: functional, cell-based; outline: as §1
[5] = system: DU-145; assay: Cytotoxicity against human DU145; assay type: functional, cell-based; outline: as §1
[6] = system: NCI-H460; assay: Cytotoxicity against human NCI-H460; assay type: functional, cell-based; outline: as §1

Row | Compound | Activity [1] [%] | IC50 [2] [µM] | IC50 [3] [µM] | IC50 [4] [µM] | IC50 [5] [µM] | IC50 [6] [µM]
1 | C=C1CC[C@H]2C(C)(C)CCC[C@]2(C)[C@H]1C/C=C(/C=O)CC(OC)OC | 11.5 | – | – | – | – | –
2 | C=C1CC[C@H]2C(C)(C)CCC[C@]2(C)[C@H]1C/C=C(/C=O)CC=O | 5.7 | – | – | – | – | –
3 | CC1(C)[C@@H](O[C@@H]2O[C@H](CO)[C@@H](O)[C@H](O)[C@H]2O)CC[C@]2(C)[C@H]3CC(C4=CCOC4=O)OC(O)[C@H]3CC[C@@H]12 (stereo partly specified) | 0 | – | – | – | – | –
4 | Cc1c(C)c2c(c(C)c1O)CC[C@@](C)(CCC[C@H](C)CCC[C@H](C)CCCC(C)C)O2 | 45.2 | – | – | – | – | –
5 | Cc1cc(C(C)(C)C)c(O)c(C(C)(C)C)c1 | 99.9 | – | – | – | – | –
6 | O=C(/C=C/C=C/c1ccc(O)cc1)/C=C/c1ccc(O)cc1 | 92.9 | – | – | – | – | –
7 | O=c1c(O)c(-c2ccc(O)c(O)c2)oc2cc(O)cc(O)c12 | 51.3 | – | – | – | – | –
8 | O=C(/C=C/c1ccc(O)cc1)CC(=O)/C=C/c1ccc(O)cc1 [BISDEMETHOXYCURCUMIN] | 93.3 | > 50 | 33.8 | 25.1 | 30.1 | 88.1
9 | COc1cc(/C=C/C(=O)CC(=O)/C=C/c2ccc(O)c(OC)c2)ccc1O [CURCUMIN] | 96.5 | 35.5 | 10.4 | 34.2 | 20.6 | 27.6
10 | COc1cc(/C=C/C(O)=C/C(=O)/C=C/c2ccc(O)cc2)ccc1O [DEMETHOXYCURCUMIN] | 93.8 | > 50 | 18.5 | 24.2 | 21.7 | 25.7
11 | COc1cc2ccc(=O)oc2cc1O [SCOPOLETIN] | 94.9 | > 50 | > 50 | > 50 | > 50 | > 50
12 | C=C1CC[C@H]2C(C)(C)CCC[C@]2(C)[C@H]1C[C@@H](O)C1=CC(O)OC1=O (stereo partly specified) [ZERUMIN B] | 16.5 | 25.3 | 0.59 | 7.21 | 11.2 | –
